Measurements: ChEMBL document CHEMBL4673335, “Store-Operated Calcium Entry as a Therapeutic Target in Acute Pancreatitis: Discovery and Development of Drug-Like SOCE Inhibitors” (J Med Chem, 2020)
Activity calls are given as the source filed them. The rule behind the calls is not given here.

Key:
[1] = target: T1, ORAI1/STIM1 (Homo sapiens) (UniProt Q96D31+Q13586); assay: Inhibition of STIM1/Orai1 (unknown origin) expressed in HEK293 cells assessed as reduction in tBHQ-induced calcium response at 10 uM relative to control; type: cell-based
How it was run: (§1)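 HEK cells, calcium imaging by fluorescence microscopy. Ca2+ added after 600 s and intracellular levels recorded. Traces averaged over 200 cells, then scored as AUC, peak amplitude and slope of the Ca2+ rise versus untreated control. Compound working solutions diluted from a 50 mM DMSO stock to 0.1% DMSO in physiologic buffer.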

[2] = tested on: HEK293; assay: Cytotoxicity in HEK293 cells assessed as cell viability at 10 uM after 24 hrs by MTT assay; type: cell-based; conditions: human, hek293, 24 h
How it was run: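 MTT viability assay. HEK cells seeded at 20,000 per well, treated 24 h after plating for a further 24 h. MTT at 0.25 mg/mL final for 60 min at 37 °C. Crystals dissolved in isopropyl alcohol/HCl (1 M), absorbance read at 570 nm. Compounds diluted to 0.1% DMSO in culture medium.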

[3] = target: ORAI1/STIM1 (Homo sapiens, UniProt Q13586+Q96D31); assay: Inhibition of STIM1/Orai1 (unknown origin) expressed in HEK293 cells assessed as reduction in tBHQ-induced calcium response; type: cell-based
[4] = target: T1, ORAI1/STIM1 (Homo sapiens); assay: Inhibition of STIM1/Orai1 (unknown origin) expressed in HEK293 cells assessed as reduction in tBHQ-induced calcium response by measuring decrease in calcium entry AUC at 10 uM relative to control; type: cell-based; how it was run: as §1
[5] = target: T1, ORAI1/STIM1 (Homo sapiens); assay: Inhibition of STIM1/Orai1 (unknown origin) expressed in HEK293 cells assessed as reduction in tBHQ-induced calcium response by measuring decrease in peak amplitude of calcium entry at 10 uM relative to control; type: cell-based; how it was run: as §1
[6] = target: T1, ORAI1/STIM1 (Homo sapiens); assay: Inhibition of STIM1/Orai1 (unknown origin) expressed in HEK293 cells assessed as reduction in tBHQ-induced calcium response by measuring decrease in slope of calcium entry at 10 uM relative to control; type: cell-based; how it was run: as §1
[7] = tested on: HEK293; assay: Cytotoxicity in HEK293 cells assessed as cell viability at 50 uM after 72 hrs by MTT assay; type: cell-based; conditions: human, hek293, 72 h
How it was run: (§2)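 MTT viability in HEK cells after 72 h treatment at 50 μM, with or without 100 μM uridine. MTT at 0.25 mg/mL final for 60 min at 37 °C, solubilized in isopropyl alcohol/HCl (1 M), absorbance read at 570 nm. Mean ± SEM, Student t-test against control.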

[8] = tested on: HEK293; assay: Cytotoxicity in HEK293 cells assessed as cell viability at 50 uM after 72 hrs in presence of excess uridine by MTT assay; type: cell-based; conditions: human, hek293, 72 h; how it was run: as §2
[9] = Thermodynamic aqueous solubility; type: physicochemical; conditions: read-out: Therm_solubility
How it was run: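 About 3 mg compound in 3 mL deionized water, vortexed, sonicated 5 min, then shaken overnight at 25 °C. Filtered through a 0.22 μm membrane, DMSO added, diluted about 1:10 in water. Quantified by LC–UV against DMSO standard solutions.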

[10] = Metabolic stability in mouse liver microsomes assessed as compound remaining after 1 hr; type: ADME, Microsome; conditions: read-out: Stabilty
How it was run: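 Pooled male CD-1 mouse liver microsomes (20 mg/mL protein stock), NADPH-activated. Substrate at 5 μM. Residual parent measured after 1 h incubation.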

[11] = dose 3.0 µM, in the assay text read “at 3 uM” for “at 10 uM”

T1 sequence (Q13586 23-685 partner limits assumed): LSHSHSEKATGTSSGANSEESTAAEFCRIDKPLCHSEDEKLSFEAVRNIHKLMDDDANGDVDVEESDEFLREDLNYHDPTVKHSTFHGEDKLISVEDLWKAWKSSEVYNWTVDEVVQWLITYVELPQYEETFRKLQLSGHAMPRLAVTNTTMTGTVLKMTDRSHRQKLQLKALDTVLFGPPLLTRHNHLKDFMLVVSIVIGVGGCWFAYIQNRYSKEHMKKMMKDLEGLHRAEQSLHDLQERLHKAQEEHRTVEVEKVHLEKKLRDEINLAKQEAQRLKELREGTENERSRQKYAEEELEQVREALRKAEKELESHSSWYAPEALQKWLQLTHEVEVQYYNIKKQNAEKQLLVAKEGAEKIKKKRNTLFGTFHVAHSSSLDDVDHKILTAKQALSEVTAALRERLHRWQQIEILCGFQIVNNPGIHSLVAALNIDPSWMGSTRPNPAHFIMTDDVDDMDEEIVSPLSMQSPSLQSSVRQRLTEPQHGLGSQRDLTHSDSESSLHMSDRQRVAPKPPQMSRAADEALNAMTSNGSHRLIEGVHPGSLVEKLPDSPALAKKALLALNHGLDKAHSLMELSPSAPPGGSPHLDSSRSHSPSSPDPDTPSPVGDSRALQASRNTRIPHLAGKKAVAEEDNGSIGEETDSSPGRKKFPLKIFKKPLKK
T1 sequence (Q96D31 whole entry): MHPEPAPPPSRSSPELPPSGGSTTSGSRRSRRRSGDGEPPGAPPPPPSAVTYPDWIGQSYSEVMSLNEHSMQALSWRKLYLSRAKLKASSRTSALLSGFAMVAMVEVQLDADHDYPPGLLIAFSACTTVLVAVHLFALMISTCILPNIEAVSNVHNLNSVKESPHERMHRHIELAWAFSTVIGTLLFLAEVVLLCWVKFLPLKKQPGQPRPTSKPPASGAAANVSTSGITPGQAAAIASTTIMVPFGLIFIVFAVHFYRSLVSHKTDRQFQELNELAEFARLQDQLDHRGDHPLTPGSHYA
Sequence of ORAI1/STIM1 (Q96D31 whole entry): as above
Sequence of ORAI1/STIM1 (Q13586 whole entry): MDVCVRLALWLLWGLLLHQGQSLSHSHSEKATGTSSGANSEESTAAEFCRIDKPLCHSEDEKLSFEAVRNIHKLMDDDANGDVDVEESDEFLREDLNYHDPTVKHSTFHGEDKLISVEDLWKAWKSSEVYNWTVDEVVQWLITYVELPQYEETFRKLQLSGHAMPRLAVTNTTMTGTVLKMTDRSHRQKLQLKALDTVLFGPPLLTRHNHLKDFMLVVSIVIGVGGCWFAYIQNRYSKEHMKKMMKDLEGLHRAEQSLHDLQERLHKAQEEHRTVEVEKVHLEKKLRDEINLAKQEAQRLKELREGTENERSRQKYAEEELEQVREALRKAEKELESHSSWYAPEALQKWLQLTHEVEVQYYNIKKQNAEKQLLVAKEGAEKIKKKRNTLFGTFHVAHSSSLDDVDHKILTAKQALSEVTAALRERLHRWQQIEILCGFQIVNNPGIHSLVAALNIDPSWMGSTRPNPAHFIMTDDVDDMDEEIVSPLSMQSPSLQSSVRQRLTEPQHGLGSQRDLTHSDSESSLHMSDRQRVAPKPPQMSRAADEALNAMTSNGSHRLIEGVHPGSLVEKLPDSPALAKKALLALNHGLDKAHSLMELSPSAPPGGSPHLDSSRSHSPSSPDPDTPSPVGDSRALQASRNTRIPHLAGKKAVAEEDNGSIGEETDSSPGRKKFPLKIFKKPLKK

Compound: COc1ccc(F)c(-c2ccc(-c3cn(-c4cccc(C(=O)O)c4)nn3)cc2)c1
- inhibition ([1]; dose 10.0 µM): 88.9%
- Activity [2]: 92.3%
- IC50 [3]: 866 nM
- inhibition [4]: Active
- inhibition [5]: Active
- inhibition [6]: Active

Compound: COc1ccc(OC)c(-c2ccc(-c3cn(-c4cccc(C(=O)O)c4)nn3)cc2)c1
- inhibition ([1]; dose 10.0 µM): 87.8%
- Activity [2]: 71.8%
- IC50 [3]: 1790 nM
- inhibition [4]: Active
- inhibition [5]: Active

Compound: Cc1cccc(F)c1C(=O)Nc1cnc(-c2cc3c(cc2Cl)OC(F)(F)O3)cn1 [ZEGOCRACTIN]
- Activity [7]: Toxic
- Activity [8]: Toxic

Compound: COc1ccc(OC)c(-c2ccc(-c3cn(-c4ccncc4F)nn3)cc2)c1
- inhibition ([1]; dose 10.0 µM): 26.2%

Compound: CSc1cccc(-c2ccc(-c3cn(-c4cccc(C(=O)O)c4)nn3)cc2)c1
- inhibition ([1]; dose 10.0 µM): 0%

Compound: COc1ccc(OC)c(-c2ccc(-n3cc(-c4ccncc4F)nn3)cc2)c1
- inhibition ([1]; dose 10.0 µM): -4.9%

Compound: O=C(O)c1cccc(-c2cn(-c3ccc(-c4ccc5c(c4)OCCO5)cc3)nn2)c1 [listing 1 of 2 here]
- inhibition ([1]; dose 10.0 µM): 77.5%
- inhibition [4]: Active
- inhibition [5]: Active
- inhibition [6]: Active

Compound: COc1ccc(-c2ccc(-n3cc(-c4cccc(C(=O)O)c4)nn3)cc2)c(OC)c1
- inhibition ([1]; dose 10.0 µM): 56.4%

Compound: O=C([O-])c1cccc(-c2cn(-c3ccc(-c4ccc5c(c4)OCCO5)cc3)nn2)c1.[Na+]
- solubility thermodynamic [9]: 668 µg/mL
- remaining at 1 h [10]: 94%

Compound: COc1ccc(F)c(-c2ccc(-n3cc(-c4cccc(C(=O)[O-])c4)nn3)cc2)c1.[Na+]
- solubility thermodynamic [9]: 1170 µg/mL
- remaining at 1 h [10]: 93%

Compound: COc1ccc(OC)c(-c2ccc(-n3cc(-c4cccc(C(=O)O)c4)nn3)cc2)c1
- inhibition ([1]; dose 10.0 µM): 76.2%

Compound: O=C(O)c1cccc(-c2cn(-c3ccc(-c4ccc5c(c4)OCO5)cc3)nn2)c1
- inhibition ([1]; dose 10.0 µM): 67.3%

Compound: O=C(O)c1cccc(-n2cc(-c3ccc(-c4cccc5c4OCCO5)cc3)nn2)c1
- inhibition ([1]; dose 10.0 µM): 44.1%

Compound: O=C(O)c1cccc(-n2cc(-c3ccc(-c4ccc5c(c4)OCCO5)cc3)nn2)c1
- inhibition ([1]; dose 10.0 µM): 81.1%
- Activity [2]: 71.7%

Compound: COc1ccc(OC)c(-c2ccc(-c3cn(-c4ccncc4)nn3)cc2)c1
- inhibition ([1]; dose 10.0 µM): -1.7%

Compound: COc1cc(OC)cc(-c2ccc(-c3cn(-c4cccc(C(=O)O)c4)nn3)cc2)c1
- inhibition ([1]; dose 10.0 µM): 75.4%

Compound: COc1cc(OC)cc(-c2ccc(-n3cc(-c4cccc(C(=O)[O-])c4)nn3)cc2)c1.[Na+]
- solubility thermodynamic [9]: 18.7 µg/mL
- remaining at 1 h [10]: 92%

Compound: COc1ccc(-c2ccc(-c3cn(-c4cccc(C(=O)O)c4)nn3)cc2)c(OC)c1
- inhibition ([1]; dose 10.0 µM): 53%

Compound: COC(=O)c1cc(-n2cc(-c3ccc(-c4cc(OC)ccc4OC)cc3)nn2)ccn1
- inhibition ([1]; dose 10.0 µM): 73.5%

Compound: COc1ccc(-c2ccc(-n3cc(-c4cccc(C(=O)O)c4)nn3)cc2)cc1OC
- inhibition [1, 11]: 54.3%

Compound: COc1ccc(OC)c(-c2ccc(-c3cn(-c4ccnc(C(=O)O)c4)nn3)cc2)c1
- inhibition ([1]; dose 10.0 µM): 57.2%

Compound: COc1cccc(-c2ccc(-n3cc(-c4cccc(C(=O)O)c4)nn3)cc2)c1 [listing 1 of 2 here]
- IC50 [3]: 807 nM
- Activity [7]: Non-Toxic
- Activity [8]: Non-Toxic

Compound: O=C(O)c1cccc(-c2cn(-c3ccc(-c4ccccc4)cc3)nn2)c1
- inhibition ([1]; dose 10.0 µM): 51%

Compound: O=C(O)c1cccc(-c2cn(-c3ccc(-c4ccc5c(c4)OCCO5)cc3)nn2)c1 [listing 2 of 2 here]
- IC50 [3]: 1200 nM
- Activity [7]: Non-Toxic
- Activity [8]: Non-Toxic

Compound: Cc1c(-c2ccc(-c3ccccc3F)cc2)nc2ccc(F)cc2c1C(=O)O [BREQUINAR]
- Activity [7]: Non-Toxic

Compound: O=C(O)c1cccc(-c2cn(-c3ccc(-c4cccc(O)c4)cc3)nn2)c1
- inhibition [1, 11]: 0%

Compound: O=C(O)c1cccc(-n2cc(-c3ccc(-c4ccc5c(c4)OCO5)cc3)nn2)c1
- inhibition ([1]; dose 10.0 µM): 0%

Compound: COc1cccc(-c2ccc(-c3cn(-c4cccc(C(=O)O)c4)nn3)cc2)c1OC
- inhibition ([1]; dose 10.0 µM): 93.3%
- IC50 [3]: 781 nM
- inhibition [4]: Active
- inhibition [5]: Active
- inhibition [6]: Active

Compound: COc1cccc(OC)c1-c1ccc(-n2cc(-c3cccc(C(=O)O)c3)nn2)cc1
- inhibition ([1]; dose 10.0 µM): 25.8%

Compound: COc1ccc(OC)c(-c2ccc(-n3cc(-c4ccnc(C(=O)O)c4)nn3)cc2)c1
- inhibition ([1]; dose 10.0 µM): 79.9%

Compound: COc1cc(OC)cc(-c2ccc(-n3cc(-c4cccc(C(=O)O)c4)nn3)cc2)c1 [listing 1 of 2 here]
- Activity [2]: 94.3%
- IC50 [3]: 802 nM
- Activity [7]: Non-Toxic
- Activity [8]: Non-Toxic

Compound: COc1ccc(-c2ccc(-c3cn(-c4cccc(C(=O)O)c4)nn3)cc2)cc1OC
- inhibition ([1]; dose 10.0 µM): 39.6%

Compound: O=C(O)c1cccc(NC(=O)c2ccc(-c3ccc4c(c3)OCCO4)cc2)c1
- inhibition ([1]; dose 10.0 µM): 22.6%
- Activity [2]: 95.3%
- Activity [8]: Non-Toxic

Compound: COc1ccc(F)c(-c2ccc(-n3cc(-c4cccc(C(=O)O)c4)nn3)cc2)c1 [listing 1 of 2 here]
- inhibition ([1]; dose 10.0 µM): 74.7%
- inhibition [4]: Active
- inhibition [5]: Active
- inhibition [6]: Active

Compound: COc1ccc(OC)c(-c2ccc(-n3cc(-c4ccccn4)nn3)cc2)c1
- inhibition ([1]; dose 10.0 µM): 0%

Compound: COc1ccccc1-c1ccc(-n2cc(-c3cccc(C(=O)O)c3)nn2)cc1
- inhibition ([1]; dose 10.0 µM): 45.9%

Compound: O=C(O)c1cccc(-n2cc(-c3ccc(-c4ccccc4)cc3)nn2)c1
- inhibition [1, 11]: 1.8%

Compound: COc1ccc(OC)c(-c2ccc(-c3cn(-c4cccnc4)nn3)cc2)c1
- inhibition ([1]; dose 10.0 µM): 1.2%

Compound: O=C(O)c1cccc(-c2cn(-c3ccc(-c4cccc5c4OCCO5)cc3)nn2)c1
- inhibition [1, 11]: 70.9%
- Activity [2]: 90.5%
- IC50 [3]: 1620 nM
- inhibition [4]: Active
- inhibition [5]: Active
- inhibition [6]: Active

Compound: COc1cccc(-c2ccc(-c3cn(-c4cccc(C(=O)O)c4)nn3)cc2)c1
- inhibition [1, 11]: 29.5%

Compound: O=C(Nc1ccc(-n2nc(C(F)(F)F)cc2C(F)(F)F)cc1)c1ccncc1F
- Activity [7]: Toxic
- Activity [8]: Toxic

Compound: O=C(O)c1cccc(C(=O)Nc2ccc(-c3ccc4c(c3)OCCO4)cc2)c1
- inhibition ([1]; dose 10.0 µM): 51.8%
- Activity [2]: 50.3%
- Activity [7]: Toxic
- Activity [8]: Non-Toxic

Compound: COc1cc(OC)cc(-c2ccc(-n3cc(-c4cccc(C(=O)O)c4)nn3)cc2)c1 [listing 2 of 2 here]
- inhibition [1, 11]: 73.8%
- inhibition [4]: Active
- inhibition [5]: Active
- inhibition [6]: Active

Compound: COc1ccc(F)c(-c2ccc(-n3cc(-c4cccc(C(=O)O)c4)nn3)cc2)c1 [listing 2 of 2 here]
- Activity [2]: 91.1%
- IC50 [3]: 361 nM
- Activity [7]: Non-Toxic
- Activity [8]: Non-Toxic

Compound: CSc1cccc(-c2ccc(-n3cc(-c4cccc(C(=O)O)c4)nn3)cc2)c1
- inhibition [1, 11]: 23.6%

Compound: COc1cccc(-c2ccc(-n3cc(-c4cccc(C(=O)O)c4)nn3)cc2)c1 [listing 2 of 2 here]
- inhibition [1, 11]: 85.1%
- inhibition [4]: Active
- inhibition [5]: Active
- inhibition [6]: Active

Compound: COc1ccccc1-c1ccc(-c2cn(-c3cccc(C(=O)O)c3)nn2)cc1
- inhibition [1, 11]: 12%

Compound: COc1cccc(-c2ccc(-n3cc(-c4cccc(C(=O)[O-])c4)nn3)cc2)c1.[Na+]
- solubility thermodynamic [9]: 856 µg/mL
- remaining at 1 h [10]: 91%

Compound: C/C(O)=C(\C#N)C(=O)Nc1ccc(C(F)(F)F)cc1 [TERIFLUNOMIDE]
- Activity [7]: Non-Toxic
